Counter-ions that a name gives are not always drawn. Calls of active or inactive are those of the source. No cut-off for these calls is given here. Residues, ends and D or L forms follow the SMILES beside them. *: point of attachment. Phenylacetyl(4-E-phenylazo) = O=C(Cc1ccc(/N=N/c2ccccc2)cc1)*; X5 = CCN(CC)c1ccc(/N=N/c2ccc(CC(=O)*)cc2)cc1; X3 = CN(C)c1ccc(/N=N/c2ccc(CCC(=O)*)cc2)cc1; X2 = CN(C)c1ccc(/N=N/c2ccc(C(=O)*)cc2)cc1; Tfa = O=C(C(F)(F)F)*
Legend:
[1] = molecular target: T1, NAD-dependent protein deacetylase sirtuin-2 (Homo sapiens) (UniProt Q8IXJ6); test: Inhibition of recombinant human SIRT2 demyristoylase activity at 1 uM using p53(Myr)-AMC as substrate measured after 3 hrs in presence of NAD+ and trypsin by fluorescence assay relative to control
T1 sequence (whole entry): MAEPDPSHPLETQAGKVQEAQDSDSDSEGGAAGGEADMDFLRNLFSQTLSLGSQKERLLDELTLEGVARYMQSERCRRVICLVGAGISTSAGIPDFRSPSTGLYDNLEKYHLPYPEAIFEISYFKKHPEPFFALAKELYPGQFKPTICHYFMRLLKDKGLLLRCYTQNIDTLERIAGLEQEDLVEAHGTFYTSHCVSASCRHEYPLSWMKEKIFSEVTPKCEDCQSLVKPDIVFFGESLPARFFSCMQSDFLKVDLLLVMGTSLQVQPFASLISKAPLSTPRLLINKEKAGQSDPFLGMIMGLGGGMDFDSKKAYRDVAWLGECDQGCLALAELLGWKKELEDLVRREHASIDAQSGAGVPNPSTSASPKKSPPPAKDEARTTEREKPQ

[2] = molecular target: NAD-dependent protein deacylase sirtuin-6 (Homo sapiens) (UniProt Q8N6T7); test: Inhibition of recombinant human N-terminal polyhis-tagged SIRT6 (1 to 355 residues) defatty-acylase activity expressed in Escherichia coli at 2 uM using SFP3 as substrate measured at 5 mins interval for 60 mins in presence of NAD+ by fluorescence assay relative to control
Sequence of NAD-dependent protein deacylase sirtuin-6 (Homo sapiens) (Q8N6T7 whole entry, the tested form may be a part): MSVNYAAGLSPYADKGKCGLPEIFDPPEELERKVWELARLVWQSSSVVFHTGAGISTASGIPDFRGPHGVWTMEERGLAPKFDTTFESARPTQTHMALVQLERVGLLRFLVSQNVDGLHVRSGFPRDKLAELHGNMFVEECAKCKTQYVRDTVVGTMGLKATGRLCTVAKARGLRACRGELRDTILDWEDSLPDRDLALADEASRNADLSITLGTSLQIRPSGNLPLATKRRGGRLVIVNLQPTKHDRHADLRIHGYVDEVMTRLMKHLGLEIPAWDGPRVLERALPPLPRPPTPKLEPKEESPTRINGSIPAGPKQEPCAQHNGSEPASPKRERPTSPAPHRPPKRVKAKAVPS

[3] = molecular target: T2, NAD-dependent protein deacetylase sirtuin-1 (Homo sapiens) (UniProt Q96EB6); test: Inhibition of recombinant human C-terminal His6-tagged SIRT1 (Met1 to Ser747 residues) demyristoylase activity expressed in Escherichia coli at 1 uM using p53(Myr)-AMC as substrate measured after 3 hrs in presence of NAD+ and trypsin by fluorescence assay relative to control
T2 sequence (whole entry): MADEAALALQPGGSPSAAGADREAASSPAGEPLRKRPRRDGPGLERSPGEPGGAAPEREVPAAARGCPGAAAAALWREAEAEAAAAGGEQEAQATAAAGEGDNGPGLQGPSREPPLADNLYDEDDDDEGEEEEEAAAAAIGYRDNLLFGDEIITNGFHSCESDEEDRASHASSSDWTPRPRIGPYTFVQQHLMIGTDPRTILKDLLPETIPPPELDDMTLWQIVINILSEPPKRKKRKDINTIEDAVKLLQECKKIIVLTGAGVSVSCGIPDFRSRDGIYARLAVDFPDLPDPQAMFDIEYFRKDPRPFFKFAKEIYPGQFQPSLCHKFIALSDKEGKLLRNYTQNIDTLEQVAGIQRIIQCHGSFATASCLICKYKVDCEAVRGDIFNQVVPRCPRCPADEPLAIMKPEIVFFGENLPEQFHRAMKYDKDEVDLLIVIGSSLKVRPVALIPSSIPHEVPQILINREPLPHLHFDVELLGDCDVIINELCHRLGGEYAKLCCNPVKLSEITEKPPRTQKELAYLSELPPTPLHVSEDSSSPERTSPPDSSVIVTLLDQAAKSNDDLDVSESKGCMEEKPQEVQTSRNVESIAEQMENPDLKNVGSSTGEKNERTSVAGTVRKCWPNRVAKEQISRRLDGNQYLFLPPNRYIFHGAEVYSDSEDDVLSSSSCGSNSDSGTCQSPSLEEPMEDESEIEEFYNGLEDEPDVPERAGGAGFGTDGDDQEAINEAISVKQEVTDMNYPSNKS
Procedure, shortened: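 SIRT1 at 14 nM final with 50 μM p53(Myr)-AMC and 500 μM NAD⁺ in Tris-HCl pH 8.0/NaCl/DTT/Triton buffer, 0.5% DMSO, 3 h at room temperature. Trypsin (100 nM final) plus nicotinamide (1 mM final) then added. Fluorescence Ex 355/Em 460 nm read every 5 min for 20 min at 37 °C. n = 3.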

[4] = molecular target: T2, NAD-dependent protein deacetylase sirtuin-1 (Homo sapiens); test: Inhibition of recombinant human C-terminal His6-tagged SIRT1 (Met1 to Ser747 residues) defatty-acylase activity expressed in Escherichia coli at 2 uM using SFP3 as substrate measured at 5 mins interval for 60 mins in presence of NAD+ by fluorescence assay relative to control
[5] = molecular target: T3, NAD-dependent protein deacetylase sirtuin-3, mitochondrial (Homo sapiens) (UniProt Q9NTG7); test: Inhibition of recombinant human SIRT3 (118 to 399 residues) defatty-acylase activity expressed in Escherichia coli at 2 uM using SFP3 as substrate measured at 5 mins interval for 60 mins in presence of NAD+ by fluorescence assay relative to control
T3 sequence (whole entry): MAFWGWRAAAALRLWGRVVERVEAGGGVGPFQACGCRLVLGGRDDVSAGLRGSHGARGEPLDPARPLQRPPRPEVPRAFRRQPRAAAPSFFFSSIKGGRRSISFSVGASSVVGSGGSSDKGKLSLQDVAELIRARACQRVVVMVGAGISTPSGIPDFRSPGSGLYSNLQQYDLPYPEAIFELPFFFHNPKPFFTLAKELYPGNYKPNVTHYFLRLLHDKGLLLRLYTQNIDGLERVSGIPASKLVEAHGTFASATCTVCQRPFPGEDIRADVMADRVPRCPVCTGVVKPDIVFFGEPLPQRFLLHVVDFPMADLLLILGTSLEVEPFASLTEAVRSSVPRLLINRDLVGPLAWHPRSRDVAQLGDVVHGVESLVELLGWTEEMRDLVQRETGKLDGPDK
Procedure, shortened: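 SIRT3 at 60 nM final with 2.5 μM SFP3 and 500 μM NAD⁺ in Tris-HCl pH 8.0, 150 mM NaCl, 1 mM DTT, 0.05% Triton X-100. Final DMSO 0.2%, or 0.5% for AGK2/NAM. Fluorescence Ex 485/Em 535 nm every 5 min for 60 min at 37 °C. n = 3.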

[6] = molecular target: T3, NAD-dependent protein deacetylase sirtuin-3, mitochondrial (Homo sapiens); test: Inhibition of recombinant human SIRT3 (118 to 399 residues) demyristoylase activity expressed in Escherichia coli at 1 uM using p53(Myr)-AMC as substrate measured after 3 hrs in presence of NAD+ and trypsin by fluorescence assay relative to control
Procedure, shortened: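 SIRT3 at 120 nM with 50 μM p53(Myr)-AMC and 500 μM NAD⁺ in Tris-HCl pH 8.0/NaCl/DTT/Triton buffer, 0.5% DMSO, 3 h at room temperature. Trypsin (100 nM) plus nicotinamide (1 mM) then added. Fluorescence Ex 355/Em 460 nm every 5 min for 20 min at 37 °C. n = 3.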

[7] = molecular target: T1, NAD-dependent protein deacetylase sirtuin-2 (Homo sapiens); test: Inhibition of recombinant human SIRT2 defatty-acylase activity at 2 uM using SFP3 as substrate measured at 5 mins interval for 60 mins in presence of NAD+ by fluorescence assay relative to control
[8] = molecular target: T1, NAD-dependent protein deacetylase sirtuin-2 (Homo sapiens); test: Time-dependent inhibition of recombinant human SIRT2 defatty-acylase activity at 62.5 to 1000 nM using SFP3 as substrate measured at 5 mins interval for 60 mins in presence of NAD+ by fluorescence assay
HeLa = test: Cytotoxicity against human HeLa cells assessed as reduction in cell viability at 50 uM measured after 72 hrs by CCK8 assay; assay type: functional, cell-based
Procedure, shortened: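 HeLa cells, 1.0 × 10⁴ per well on PLL-coated plates, grown overnight in DMEM with 10% FBS and penicillin/streptomycin, 37 °C, 5% CO₂. Compounds added in DMEM (2% DMSO stock), range 1.56–50 μM final, for 72 h. CCK-8 reagent then 2 h at 37 °C, absorbance read at 450 nm. DMSO control.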

[9] = molecular target: T1, NAD-dependent protein deacetylase sirtuin-2 (Homo sapiens); test: Inhibition of recombinant human SIRT2 deacylation activity using H4K16-Ac as substrate measured after 30 mins in presence of NAD+ by HPLC analysis
Procedure, shortened: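 H4K16-Ac peptide at 100 μM with 500 μM NAD⁺ and 175 nM SIRT2 in Tris-HCl pH 8.0/NaCl/Triton buffer lacking DTT, 0.5% DMSO, 30 min at 37 °C. Inhibitors at 0.01–10 μM. Stopped with HCl in MeOH. Deacetylated product quantified by reversed-phase HPLC at 280 nm.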

[10] = molecular target: T1, NAD-dependent protein deacetylase sirtuin-2 (Homo sapiens); test: Inhibition of recombinant human SIRT2 demyristoylase activity using H4K16-Myr as substrate measured after 2 hrs in presence of NAD+ by HPLC analysis
Procedure, shortened: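 H4K16-Myr at 100 μM with 500 μM NAD⁺ and 175 nM SIRT2 in Tris-HCl pH 8.0/NaCl/Triton buffer without DTT, 0.5% DMSO, 2 h at 37 °C. Inhibitors at 0.1–10 μM; AGK2 at 50 μM, NAM at 500 μM. Stopped with HCl/MeOH. Demyristoylated H4K16 product measured by HPLC at 280 nm. Percent inhibition, n = 3.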

inhibition [1]	inhibition [2]	inhibition [3]	inhibition [4]	inhibition [5]	inhibition [6]	inhibition [7]	TDI [8]	inhibition [9]	inhibition [10]	Structure (SMILES)	Activity (HeLa)
17%	2.6%	31%	18%	14%	5.6%					CC[C@H](C)[C@H](NC(=O)[C@@H](NC(=O)[C@H](CCCCNC(=O)Cc1ccc(/N=N/c2ccccc2)cc1)NC(=O)[C@H](CC(=O)O)NC(=O)[C@H](CO)NC(C)=O)[C@@H](C)O)C(N)=O (Ac-SDK(Phenylacetyl(4-E-phenylazo))TI-NH2)	
3.2%	-7.4%	2.8%	1.3%	-0.08%	5.6%	13%				C[C@H](NC(=O)[C@H](CCCCNC(=O)Cc1ccc(/N=N/c2ccc(OCc3ccccc3)cc2)cc1)NC(=O)OCc1ccccc1)C(N)=O	
	28%									CC[C@H](C)[C@H](NC(C)=O)C(=O)N[C@@H](CCCCNC(=O)Cc1ccc(/N=N/c2ccccc2)cc1)C(=O)N[C@@H](CCCNC(=N)N)C(N)=O	
	0.64%									CC[C@H](C)[C@H](NC(=O)[C@H](CCCCNC(=O)Cc1ccc(/N=N/c2ccccc2)cc1)NC(=O)[C@@H](NC(C)=O)C(C)C)C(=O)N[C@@H](CCCCN)C(=O)N[C@@H](CCCCN)C(N)=O (Ac-VK(Phenylacetyl(4-E-phenylazo))IKK-NH2)	
	13%	42%	22%		34%		inactive			CC[C@H](C)[C@H](NC(=O)[C@H](CCCNC(=N)N)NC(C)=O)C(=O)N[C@@H](CCCCNC(=O)c1ccc(/N=N/c2ccc(N(C)C)cc2)cc1)C(=O)N[C@@H](CCCNC(=N)N)C(=O)N[C@@H](Cc1ccc(O)cc1)C(N)=O (Ac-RIK(X2)RY-NH2)	
5.3%	3.8%	20%	8.8%	5.9%	2.6%	18%				C[C@H](NC(=O)[C@H](CCCCNC(=O)Cc1ccc(/N=N/c2ccc(O)cc2)cc1)NC(=O)OCc1ccccc1)C(N)=O	
2%	11%	3.2%	8.9%	10%	-1.1%	7.8%				CC[C@H](C)[C@H](NC(=O)[C@@H](NC(=O)[C@H](CCCCNC(=O)c1ccc(/N=N/c2ccc(N(C)C)cc2)cc1)NC(=O)[C@H](CC(=O)O)NC(=O)[C@H](CO)NC(C)=O)[C@@H](C)O)C(N)=O (Ac-SDK(X2)TI-NH2)	
	3.1%	32%	16%		58%					CC[C@H](C)[C@H](NC(=O)[C@H](CCCNC(=N)N)NC(C)=O)C(=O)N[C@@H](CCCCNC(=O)C(F)(F)F)C(=O)N[C@@H](CCCNC(=N)N)C(=O)N[C@@H](Cc1ccc(O)cc1)C(N)=O (Ac-RIK(Tfa)RY-NH2)	
	-3.3%	2.7%	0.81%	-0.9%	-1.2%					CCCCCCCCCCCCCC(=S)NCCCC[C@H](NC(=O)OCc1ccccc1)C(=O)Nc1ccccc1	Active
	-2.2%									Cc1cc(C)nc(SCC(=O)Nc2ncc(Cc3cccc4ccccc34)s2)n1	
	28%									CC[C@H](C)[C@H](NC(=O)[C@H](CCCNC(=N)N)NC(C)=O)C(=O)N[C@@H](CCCCNC(=O)Cc1ccc(/N=N/c2ccc(N(CC)CC)cc2)cc1)C(=O)N[C@@H](CCCNC(=N)N)C(=O)N[C@@H](Cc1ccc(O)cc1)C(N)=O (Ac-RIK(X5)RY-NH2)	
	32%							Dose-dependent effect	Dose-dependent effect	CC[C@H](C)[C@H](NC(=O)[C@H](CCCNC(=N)N)NC(C)=O)C(=O)N[C@@H](CCCCNC(=O)Cc1ccc(/N=N/c2ccccc2)cc1)C(=O)N[C@@H](CCCNC(=N)N)C(=O)N[C@@H](Cc1ccc(O)cc1)C(N)=O (Ac-RIK(Phenylacetyl(4-E-phenylazo))RY-NH2)	inactive
2.9%	-0.32%	6.3%	2%	7%	-0.13%	1.4%				C[C@H](NC(=O)[C@H](CCCCNC(=O)Cc1ccc(/N=N/c2ccc(OCCc3ccccc3)cc2)cc1)NC(=O)OCc1ccccc1)C(N)=O	
23%	13%	42%			11%		inactive			CC[C@H](C)[C@H](NC(=O)[C@H](CCCNC(=N)N)NC(C)=O)C(=O)N[C@@H](CCCCNC(=O)CCc1ccc(/N=N/c2ccc(N(C)C)cc2)cc1)C(=O)N[C@@H](CCCNC(=N)N)C(=O)N[C@@H](Cc1ccc(O)cc1)C(N)=O (Ac-RIK(X3)RY-NH2)	
